Data taken from ChEMBL document CHEMBL1146034, “Synthesis, DNA affinity, and antiprotozoal activity of linear dications: Terphenyl diamidines and analogues” (J Med Chem, 2006).
pIC50: −log10 of the molar value. Calls of active or inactive are those of the source. No cut-off for these calls is given here.

Key:
[1] = test system: Mus musculus; assay: Antiprotozoal activity in mouse infected with Trypanosoma brucei rhodesiense STIB900 measured as average days of survival at 100 mg/kg, po; format: organism-based; design: dose 100 mg/kg, route oral; conditions: in vivo
Summary of the method: (§1)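 Acute STIB900 mouse model. Dosing ran for 4 days, given ip or po. The read-out was average days of survival post infection. Mice surviving 60 days parasite-free were scored as cures. Untreated infected mice served as controls.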

[2] = Half life in B6C3F1 mouse liver microsome; format: ADME; conditions: liver microsomes
Summary of the method: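 Pooled male B6C3F1 mouse liver microsomes (0.5 mg/mL protein) in 100 mM phosphate pH 7.4 with 5 mM MgCl2 and 0.5% DMSO, run in duplicate. After 3 min preincubation at 37 °C, 2 mM NADPH started the reaction. Acetonitrile quench at 0–30 min, then LC-MS/MS (positive MRM). t1/2 = 0.693/slope of ln % parent remaining versus time.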

[3] = test system: Trypanosoma brucei rhodesiense; assay: Antiprotozoal activity against Trypanosoma brucei rhodesiense STIB900; format: functional, organism-based
Summary of the method: (§2)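 Run in vitro against T. b. rhodesiense strain STIB900 or P. falciparum strain K1. Values are from duplicate determinations.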

[4] = test system: Plasmodium falciparum; assay: Antiprotozoal activity against Plasmodium falciparum K1; format: functional, organism-based; summary of the method: as §2
[5] = test system: L6; assay: Cytotoxicity against rat L6 cells; format: functional, cell-based
[6] = test system: Mus musculus; assay: Antiprotozoal activity in mouse infected with Trypanosoma brucei rhodesiense STIB900 measured as survival upto 60 days at 25 mg/kg, po; format: functional, organism-based; design: dose 25 mg/kg
Summary of the method: (§3)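 Acute mouse model of T. b. rhodesiense STIB900 infection. Compound was given for 4 days, either intraperitoneally or orally, at the stated dose, with untreated infected controls. Read-outs were the number of mice alive and parasite-free at 60 days and the average days of survival.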

[7] = test system: Mus musculus; assay: Antiprotozoal activity in mouse infected with Trypanosoma brucei rhodesiense STIB900 measured as average days of survival at 25 mg/kg, po; format: functional; summary of the method: as §1
[8] = test system: Mus musculus; assay: Antiprotozoal activity in mouse infected with Trypanosoma brucei rhodesiense STIB900 measured as survival upto 60 days at 100 mg/kg, po; format: functional, organism-based; design: dose 100 mg/kg; summary of the method: as §3
[9] = test system: Mus musculus; assay: Antiprotozoal activity in mouse infected with Trypanosoma brucei rhodesiense STIB900 measured as survival upto 60 days at 5 mg/kg, ip; format: functional, organism-based; design: dose 5 mg/kg; summary of the method: as §3
[10] = test system: Mus musculus; assay: Antiprotozoal activity in mouse infected with Trypanosoma brucei rhodesiense STIB900 measured as average days of survival at 5 mg/kg, ip; format: functional; conditions: route intraperitoneal; summary of the method: as §1
[11] = test system: Mus musculus; assay: Antiprotozoal activity in mouse infected with Trypanosoma brucei rhodesiense STIB900 measured as survival upto 60 days at 20 mg/kg, ip; format: functional, organism-based; design: dose 20 mg/kg; summary of the method: as §3
[12] = test system: Mus musculus; assay: Antiprotozoal activity in mouse infected with Trypanosoma brucei rhodesiense STIB900 measured as average days of survival at 20 mg/kg, ip; format: functional; conditions: route intraperitoneal; summary of the method: as §1

## CON=C(N)c1ccc(-c2ccc(-c3ccc(C(N)=NOC)cc3)cc2)cc1
[1]
  Survival: 20.75 days
[2]
  half-life: > 1.5 h

## CONC(=N)c1ccc(-c2ccc(-c3ccc(C(=N)NOC)cn3)cc2)nc1
[3]
  pIC50: 4.08
[4]
  pIC50: 5.92
[5]
  pIC50: < 3.80
[6]
  Activity: inactive
[7]
  Survival: 12 days
[2]
  half-life: > 1.5 h

## CONC(=N)c1ccc(-c2ccc(-c3ccc(C(=N)NOC)cc3)o2)cc1 [PAFURAMIDINE]
[7]
  Survival: >60 days
[2]
  half-life: < 0.25 h

## CONC(=N)c1ccc(-c2ccc(-c3ccc(C(=N)NOC)cc3)cc2)cc1
[3]
  pIC50: 4.86
[4]
  pIC50: 6.43
[5]
  pIC50: 3.93
[8]
  Activity: inactive

## N=C(NO)c1ccc(-c2ccc(-c3ccc(/C(N)=N\O)cc3)nc2)cc1
[3]
  pIC50: 5.03
[4]
  pIC50: 5.12
[5]
  pIC50: < 3.74
[1]
  Survival: > 35.75 days

## CONC(=N)c1ccc(-c2ccc(-c3ccc(C(=N)NOC)cc3)c(C(F)(F)F)c2)cc1
[3]
  pIC50: 4.43
[4]
  pIC50: 5.42
[5]
  pIC50: 4.37
[6]
  Activity: inactive
[7]
  Survival: 7.25 days

## N=C(NO)c1ccc(-c2ccc(-c3ccc(/C(N)=N\O)cc3)cc2F)cc1
[4]
  pIC50: 6.03
[5]
  pIC50: 4.54
[6]
  Activity: inactive
[7]
  Survival: 22.25 days

## CONC(=N)c1ccc(-c2cnc(-c3ccc(C(=N)NOC)cc3)nc2)cc1
[3]
  pIC50: 4.31
[4]
  pIC50: 5.24
[5]
  pIC50: < 3.75
[6]
  Activity: inactive
[7]
  Survival: 12.5 days
[2]
  half-life: > 1.5 h

## N=C(N)c1ccc(-c2cnc(-c3ccc(C(=N)N)cc3)nc2)cc1
[4]
  pIC50: 9.30
[9]
  Activity: inactive
[10]
  Survival: 23.5 days

## N=C(N)c1ccc(-c2ccc(-c3ccc(C(=N)N)cc3)c(C(F)(F)F)c2)cc1
[3]
  pIC50: 7.32
[4]
  pIC50: 7.82
[5]
  pIC50: 5.03
[9]
  Activity: inactive
[10]
  Survival: 17.25 days

## CO/N=C(/N)c1ccc(-c2ccc(-c3ccc(C(=N)NOC)cc3)nc2)cc1
[3]
  pIC50: 4.46
[4]
  pIC50: 5.49
[5]
  pIC50: < 3.78
[6]
  Activity: inactive
[7]
  Survival: >42.75 days
[2]
  half-life: 0.917 h

## N=C(NO)c1ccc(-c2ccc(-c3ccc(/C(N)=N/O)cc3)cc2)o1
[3]
  pIC50: 4.17
[4]
  pIC50: 5.18
[6]
  Activity: inactive
[7]
  Survival: 16 days

## N=C(N)c1ccc(-c2ccc(-c3ccc(C(=N)N)cc3)nc2)cc1
[3]
  pIC50: 8.70
[4]
  pIC50: 8.00
[11]
  Activity: Active
[12]
  Survival: >60 days
[10]
  Survival: >42 days

## N=C(NO)c1ccc(-c2ccc(-c3ccc(/C(N)=N\O)cc3)cc2C(F)(F)F)cc1
[3]
  pIC50: 4.52
[4]
  pIC50: 5.51
[5]
  pIC50: 4.88
[6]
  Activity: inactive
[7]
  Survival: 9 days

## N=C(N)c1ccc(-c2ccc(-c3ccc(C(=N)N)o3)cc2)cc1
[3]
  pIC50: 8.30
[4]
  pIC50: 9.00
[5]
  pIC50: 4.25
[11]
  Activity: inactive
[12]
  Survival: 21.25 days

## CONC(=N)c1ccc(-c2ccc(-c3ccc(C(=N)NOC)cc3)c(F)c2)cc1
[3]
  pIC50: 4.29
[4]
  pIC50: 5.38
[5]
  pIC50: 5.07
[6]
  Activity: inactive
[7]
  Survival: 37.25 days
[2]
  half-life: > 1.5 h

## N=C(N)c1ccc(-c2ccc(-c3ccc(C(=N)N)cc3)o2)cc1 [FURAMIDINE]
[11]
  Activity: inactive
[9]
  Activity: inactive
[12]
  Survival: >52.5 days
[10]
  Survival: 35.5 days

## CO/N=C(\N)c1ccc(-c2ccc(-c3ccc(C(=N)NOC)cc3)cc2)o1
[3]
  pIC50: 4.62
[4]
  pIC50: 5.80
[5]
  pIC50: < 3.69
[6]
  Activity: inactive
[7]
  Survival: 6.25 days

## N=C(N)c1ccc(-c2ccc(-c3ccc(C(=N)N)cc3)cc2)cc1
[3]
  pIC50: 8.30
[4]
  pIC50: 9.00
[12]
  Survival: >47.75 days

## N=C(N)c1ccc(-c2ccc(-c3ccc(C(=N)N)cc3)c(F)c2)cc1
[3]
  pIC50: 8.70
[4]
  pIC50: 9.00
[9]
  Activity: inactive
[10]
  Survival: >51.75 days

## N=C(N)c1ccc(OCCCCCOc2ccc(C(=N)N)cc2)cc1 [PENTAMIDINE]
[11]
  Activity: inactive
[12]
  Survival: >42.75 days

## N=C(NO)c1ccc(-c2ccc(-c3ccc(/C(N)=N\O)cc3)cc2)cc1
[3]
  pIC50: 4.64
[4]
  pIC50: < 4.93
[5]
  pIC50: < 3.68
[8]
  Activity: inactive
[1]
  Survival: 24.75 days

## N=C(N)c1ccc(-c2ccc(-c3ccc(C(=N)N)o3)cn2)cc1
[3]
  pIC50: 8.70
[4]
  pIC50: 8.00
[5]
  pIC50: 4.51
[12]
  Survival: >53.5 days
[10]
  Survival: >41.75 days

## COc1cc(-c2ccc(C(=N)N)cc2)c(OC)cc1-c1ccc(C(=N)N)cc1
[3]
  pIC50: 7.82
[4]
  pIC50: 7.43
[5]
  pIC50: < 4.00
[10]
  Survival: >51.75 days

## N=C(N)c1ccc(-c2ccc(-c3ccc(C(=N)N)cn3)cc2)nc1
[3]
  pIC50: 7.33
[4]
  pIC50: 8.00
[10]
  Survival: >60 days
